{"data": "Experimental data of several laboratories", "target": "cGMP-dependent protein kinase 1 (PRKG1, Homo sapiens, UniProt Q13976)", "Sequence (Q13976 1-671, as in one of the studies)": "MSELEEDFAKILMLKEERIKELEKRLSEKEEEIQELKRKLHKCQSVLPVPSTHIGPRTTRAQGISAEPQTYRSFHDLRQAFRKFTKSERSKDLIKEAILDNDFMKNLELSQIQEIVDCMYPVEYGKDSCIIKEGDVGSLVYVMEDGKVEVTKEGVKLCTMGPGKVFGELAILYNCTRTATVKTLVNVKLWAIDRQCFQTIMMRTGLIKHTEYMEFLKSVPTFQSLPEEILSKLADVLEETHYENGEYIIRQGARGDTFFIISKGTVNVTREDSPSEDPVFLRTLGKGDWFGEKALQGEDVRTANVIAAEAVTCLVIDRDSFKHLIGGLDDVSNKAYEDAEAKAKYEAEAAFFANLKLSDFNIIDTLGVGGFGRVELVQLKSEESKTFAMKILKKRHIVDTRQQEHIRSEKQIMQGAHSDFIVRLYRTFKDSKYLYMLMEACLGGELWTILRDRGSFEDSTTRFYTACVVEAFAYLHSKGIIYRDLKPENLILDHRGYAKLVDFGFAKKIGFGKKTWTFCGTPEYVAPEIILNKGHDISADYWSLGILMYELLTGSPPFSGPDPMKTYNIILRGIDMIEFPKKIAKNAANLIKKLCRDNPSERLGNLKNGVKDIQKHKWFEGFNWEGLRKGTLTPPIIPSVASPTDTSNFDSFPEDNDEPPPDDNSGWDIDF", "note": "Compare with care: the assays were run in different laboratories."}
{"SMILES": "Cc1nc(C2CCN(C(=O)c3ccc(OC(F)(F)F)cc3N)CC2)c2ncc(N3CCN(C)CC3)cc2n1", "effect on": "cell-free assay", "technique": "competition with immobilised ligand", "tested at": "1 µM", "endpoint": "remaining binding", "result": "100%"}
{"SMILES": "CNC(=O)c1cc(Oc2ccc(NC(=O)Nc3ccc(Cl)c(C(F)(F)F)c3)cc2)ccn1", "effect on": "enzyme activity", "mode": "inhibitor", "tested at": "0.3 µM", "endpoint": "inhibition", "result": "-10%"}
{"SMILES": "Cn1cnc(Br)c1C1=CN(c2ncnc3[nH]cnc23)CCS1", "effect on": "enzyme activity", "mode": "inhibitor", "technique": "radiometric", "tested at": "2 µM", "endpoint": "inhibition", "result": "97.4%"}
{"SMILES": "Cc1ccc(C(=O)NCc2ccsc2)cc1C#Cc1cn(C(C)C)c2ncnc(N)c12", "effect on": "enzyme activity", "mode": "inhibitor", "tested at": "1 µM", "endpoint": "activity vs control", "result": "87%"}
{"SMILES": "CN(C)c1ncnc(-c2ccc3nc(Nc4cc(CN5CCN(C(=O)CC(F)(F)F)CC5)ccn4)[nH]c3c2)c1Cl", "effect on": "cell-free assay", "technique": "competition with immobilised ligand", "tested at": "1 µM", "endpoint": "remaining binding", "result": "94%"}
{"SMILES": "CCCOc1ccc(OC)c(F)c1C(=O)c1ccc(C(=O)N[C@@H]2CNC[C@H]2NC(=O)c2ccc3[nH]ncc3c2)cc1", "effect on": "enzyme activity", "mode": "inhibitor", "tested at": "0.1 µM", "endpoint": "remaining activity", "result": "15%"}
{"SMILES": "CC(C)(C)c1nc(-c2cccc(NS(=O)(=O)c3c(F)cccc3F)c2F)c(-c2ccnc(N)n2)s1", "effect on": "enzyme activity", "mode": "inhibitor", "technique": "radiometric", "tested at": "1 µM", "endpoint": "remaining activity", "result": "96%"}
{"SMILES": "c1ccc(N2CCN(Cc3nc4ccccc4[nH]3)CC2)nc1", "effect on": "binding", "technique": "competition with immobilised ligand", "tested at": "1 µM", "endpoint": "remaining binding", "result": "100%"}
{"SMILES": "CC(C)c1ccc(NC(=O)c2cccs2)c(-c2nc3ccccc3[nH]c2=O)c1", "effect on": "enzyme activity", "mode": "inhibitor", "tested at": "1 µM", "endpoint": "activity vs control", "result": "123%"}
{"SMILES": "COc1cc2ncnc(Nc3ccc(Oc4ccccc4)c(C)c3C)c2cc1OC", "effect on": "enzyme activity", "mode": "inhibitor", "tested at": "1 µM", "endpoint": "inhibition", "result": "4%"}
{"SMILES": "C[C@H](c1ccc(F)cc1)N(Cc1cccc(C(=O)O)c1)C(=O)c1cnc2ccccc2c1", "effect on": "cell-free assay", "technique": "competition with immobilised ligand", "tested at": "1 µM", "endpoint": "remaining binding", "result": "100%"}
{"SMILES": "Nc1ncnc2occ(-c3ccc(NC(=O)Nc4cc(C(F)(F)F)ccc4F)cc3)c12", "effect on": "cell-free assay", "mode": "inhibitor", "tested at": "20 µM", "endpoint": "remaining signal", "result": "87%"}
{"SMILES": "Cc1ccc(NC(=O)c2ccc(C)c(C(F)(F)F)c2)cc1C#Cc1nn(C2CCC(O)CC2)c2ncnc(N)c12 (centres unmarked)", "effect on": "cell-free assay", "tested at": "10 µM", "endpoint": "remaining signal", "result": "118%"}
{"SMILES": "O=C(Nc1cccnn1)N1CCC(=Cc2cccc(Oc3ccc(C(F)(F)F)cn3)c2)CC1", "effect on": "cell-free assay", "technique": "competition with immobilised ligand", "tested at": "1 µM", "endpoint": "remaining binding", "result": "100%"}
{"SMILES": "COc1cc(Cl)c(C(=O)N[C@@H](CN[C@H]2CC[C@@H](N)CC2)Cc2ccc(C#N)cc2)cc1-c1ccc(CN[C@H](C)c2ccc(C)cc2)o1", "effect on": "enzyme activity", "mode": "inhibitor", "tested at": "1 µM", "endpoint": "remaining activity", "result": "91%"}
{"SMILES": "CCN(CC)c1ccc(C2=NNC(=O)CC2C)cc1[N+](=O)[O-] (centres unmarked)", "effect on": "enzyme activity", "mode": "inhibitor", "tested at": "10 µM", "endpoint": "remaining activity", "result": "83%"}
{"SMILES": "Cc1cc(NC(=O)c2cccc3cc(-c4cccc5[nH]nc(N)c45)ccc23)ccc1F", "effect on": "enzyme activity", "mode": "inhibitor", "tested at": "0.1 µM", "endpoint": "activity vs control", "result": "122%"}
